The record followed here is the EternaBench riboswitch data.

What is called apparent Kd is the concentration giving half-maximal binding under the conditions of the assay.

In this data set the test system is MS2 coat protein. Kind of data set: apparent Kd, MS2 coat protein; higher = weaker binding; RNA-MaP array; FMN 200 µM where present. Put shortly: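 Each design was made on Illumina sequencing-chip clusters by stalled E. coli RNA polymerase and titrated with SNAP-549-labelled MS2 coat protein from 0.7 or 1.5 nM, doubling to 3 µM, in the absence and then the presence of constant ligand. The buffer was 100 mM Tris-HCl pH 7.5, 80 mM KCl, 4 mM MgCl2, BSA, DTT, yeast tRNA and Tween-20. The apparent Kd is the median of filtered per-cluster fits of binding curves, with green signal normalised to red-channel RNA signal and control-cluster median Fmax.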

Where [1] appears, read: designed as: ON switch for flavin mononucleotide, no ligand.
[2] abbreviates: ligand present: flavin mononucleotide, designed as: ON switch for flavin mononucleotide.
[3] abbreviates: designed as: OFF switch for flavin mononucleotide, no ligand.
Where [4] appears, read: ligand present: flavin mononucleotide, designed as: OFF switch for flavin mononucleotide.

As to “GUAUGAGCGAUAGGAUAUACUGAGAUUGAAUGGGUAGAAGGAUCUCUUGUGAGGAAGACAUGAGGAUCACCCAUGUCACGGGCC”, the “apparent Kd” value worked out at 100 nM under setting [1] and 175 nM under setting [2].
Consider “UGGUUGGGAGGAUAUCCAAUAUAUGACAUGAGGAUCACCCAUGUUUCCACUCGUACCUCCGGAGAAGGCCCUUCCA”, for which the “apparent Kd” value runs as follows: under setting [3], 23.1 nM; under setting [4], 22 nM.
On to “GCAUCCAAAGUGAGGAUAUACCUCUGGAUACAGAGGUAGAAGGCACAUGAGGAUCACCCAUGUUACUAGGAUGC”, for which the “apparent Kd” value was found to be 12.9 nM under setting [3] and 17 nM under setting [4].
Take “AAUCCACAUGAGGAUCACCCAUGUCAGGAUAUACGCAUCGGACCGAUCGGCUGUUUGGGUAGAAGGGACGUGCA”: the “apparent Kd” value is, setting by setting: under setting [3], 16 nM; under setting [4], 16.1 nM.
In the case of “CUUGUGUUAGGAUAUGCGCCCUGAAGUAGAAGGGCCAGAGAGCAGAAGGAACAUGAGGAUCACCCAUGUGUGAC”, the “apparent Kd” value by setting is: under setting [3], 59.7 nM; under setting [4], 56.5 nM.
As for “GUGGCUGUUAGGCUUGCGCCGGCGACAGAAGGCCAACAUGAGGAUCACCCAUGUACAAAGACCAUGGAGGAUAUGUUGCCAGUG”, the “apparent Kd” value under setting [1] is 41.8 nM and the “apparent Kd” value under setting [2] turned out to be 8.95 nM.
On to “UUAUAUAGAGUGAGGAUAUGCUGGUCCUUGGAUCAGCAGAAGGCACAUGAGGAUCACCCAUGUAAUAUAAUAUU”, for which the “apparent Kd” value was 22.4 nM under setting [3] and 42 nM under setting [4].
As for “AUUUAUGGCCAGAAGGACAUGAGGAUCACCCAUGUAGGAUAUGGACGAUUUUGCUCGACGGUUUGUUAAGGAAGCACCGGUGGU”, the “apparent Kd” value by setting is: under setting [1], 12.4 nM; under setting [2], 6.52 nM.
On to “UUCUGGCUAGGAUAUACAGUGUCCACGAGUUAGUUGCCCUAACAUGAGGAUCACCCAUGUAGAAGGAGCGAGAA”, for which the “apparent Kd” value reads like this: under setting [3], 48.2 nM; under setting [4], 83.7 nM.
Regarding “GGUUGUCAUAGUCAUCCUUUCCGUACAUGAGGAUCACCCAUGUAGGAUAUGCUGCUCUCGGUGUGGCAGAAGGGCGUGUGUCUU”, the “apparent Kd” value runs as follows: under setting [3], 17.8 nM; under setting [4], 18.9 nM.
As to “GUUAAGUGAGGAUAUGGUGAGUAGUGCCUGAGCGCUGCUCACCAGAAGGCACAUGAGGAUCACCCAUGUAUAGC”, the “apparent Kd” value amounted to 15.7 nM under setting [3] and 28 nM under setting [4].
For the sequence “GCCUUCGCAUGAGGAUAUGCUCCGGUUUCCGGAGCAGAAGGCAUGUCAUAAGACAUGAGGAUCACCCAUGUAGUUAAGAAGGCA”, the “apparent Kd” value came to 570 nM under setting [1] and 31.7 nM under setting [2].
On to “CUGUGUUGCGGGCAGGAUAUGUAUUGGAGUACAUGAGGAUCACCCAUGUGCGGGUGUUUCACCCGACAGAAGGGCCAAUCGCGAC”, for which the “apparent Kd” value under setting [1] was 128 nM and the “apparent Kd” value under setting [2] was determined as 24.5 nM.
Turning to “GGAAGACAAAGUCUUCCAUAACGAACAUGAGGAUCACCCAUGUAGGAUAUGCUACUCAAAGAGUAGCAGAAGGACAUGUGUCUU”, the “apparent Kd” value turned out to be 28.1 nM under setting [3] and 129 nM under setting [4].
For “CUUGAAUAAGUGAGGAUAUACUGUUAGUAAUGAUUGUAGAAGGUACAUGAGGAUCACCCAUGUUUAUUCUUUAU” the same measures were 15.7 nM and 16 nM.
For “AGGUAUCCUGAGAAAUUUCUCCACAUGAGGAUCACCCAUGUAGAGGAUAUCGACGCUGUGCGGUUCGAGAAGGCUACACUAAAA”, the “apparent Kd” value under setting [4] is 15.3 nM.
With “AAGUAGGUAGGAUAUGCAUAGAUAUACAUUCAUGUGGAUUUACAUGAGGAUCACCCAUGUAGAAGGACCUAAUA”, the “apparent Kd” value worked out at 37.5 nM under setting [3] and 136 nM under setting [4].
For “AGUGCGUAUGUGAGGAUAUGCUGGUCCUUGGAUCGGCAGAAGGCACAUGAGGAUCACCCAUGUGGUGUCGUACC” the same measures were 244 nM and 34 nM.
Regarding “GUAGCUAUCGGAGGAUAUUCAUACCGGAAACGGACAUGAGGAUCACCCAUGUGCGGAAACGCUUGGGAGAAGGCCGAUAGCUAC”, the “apparent Kd” value under setting [1] is 247 nM and the “apparent Kd” value under setting [2] came out at 19.4 nM.
For the sequence “GUAUAUCACUAAGGAUAUCUGUAAUAUGUUGAAACAUGAGGAUCACCCAUGUUCAUGUAUUUAUAGGAGAAGGUAGAGAUAUAC”, the “apparent Kd” value reads like this: under setting [1], 4.34 nM; under setting [2], 4.15 nM.
Consider “AAGAAGGCAGGAUAUACAAAAUAAAAGAAAAGAAAGAAAGAACAUGAGGAUCACCCAUGUAGAAGGGUCAAGAA”, for which the “apparent Kd” value under setting [3] is 59.3 nM and the “apparent Kd” value under setting [4] stood at 66.1 nM.
For “AGUACCAUGUAGAAGGGAUAUCUGAUUCAGAUAUCAGGAUAUACAUGAGGAUCACCCAUGUAAAUGUACUCCAGGAAACUGGAA”, in that order: 18 nM and 48 nM.
“CUGUUACAUGAGGAUCACCCAUGUAAGGAUAUCUGCCACUAGAGGGUCACUUUGGGAUGGAGAAGGUACACGGG”: the “apparent Kd” value was 34.6 nM under setting [3] and 68.6 nM under setting [4].
In the case of “AUCAGCUCGUCAGGAUAUACGUCACUGCGUCAGCAGUGUGGUAAGGUCACAUGAGGAUCACCCAUGUAGAAGGGACGAGCUGAU”, the “apparent Kd” value turned out to be 9.4 nM under setting [3] and 117 nM under setting [4].
As to “GUAGCAUACCGAGGAUAUUCAUAGCGGAAACGCACAUGAGGAUCACCCAUGUGGCGAAAGCCUUGGGAGAAGGCGGAAUGCUAC”, the “apparent Kd” value came out at 118 nM under setting [1] and 18.1 nM under setting [2].
For “GGGCCCGGAGGAUAUACAUGAGGAUCACCCAUGUAGGGCCCGGGUAUUCCCGGGUUUUGUAGAAGGCCGGGCCC”, the “apparent Kd” value under setting [4] worked out at 30.1 nM.
For the sequence “ACUAUACGAGGAUAUGCUGUCAGUACUCAGAGGUUAGUGUGACAUGAGGAUCACCCAUGUAGAAGGCGUUUACU”, the “apparent Kd” value under setting [3] is 40.8 nM and the “apparent Kd” value under setting [4] was found to be 34 nM.
“AAGUUGUCAGGAUAUCGUUAAUUUAGUUGUUUGUAUUAGUUCGAGAAGGGACAUGAGGAUCACCCAUGUUUGAA”: the “apparent Kd” value turned out to be 32.5 nM under setting [3] and 40.5 nM under setting [4].
Take “GUCGUGCGGCUUUGCUGUACGAGUACAUGAGGAUCACCCAUGUAGGAUAUGGUUCGCUUUGCGUGCCAGAAGGGCGUGCGUUGU”: the “apparent Kd” value turned out to be 28.7 nM under setting [3] and 28.1 nM under setting [4].
Regarding “AUUUUGUCAGGAUAUGACUAGAUGCACGAAAGUGCAUCUACUUAGAAGGGACAUGAGGAUCACCCAUGUAUUCC”, the “apparent Kd” value runs as follows: under setting [3], 17.3 nM; under setting [4], 17.8 nM.
Regarding “CUGUAGAUAUCAGGAUAUCUAUUUCCUACAUGAGGAUCACCCAUGUAGGUGAUCAGCCAAGUAAAGGAGAAGGGAUAUCUAUAG”, the “apparent Kd” value is, setting by setting: under setting [1], 38.5 nM; under setting [2], 11 nM.
For “UUGGACGUCGUAGGAUAUGUAGGAUUUUCCUACAUGAGGAUCACCCAUGUUGACAUGGAAGAAGGACAGAAGGACGAUGUCCAU”, the “apparent Kd” value was determined as 648 nM under setting [1] and 16.3 nM under setting [2].
As for “AAGUGCUAAGGAUAUAUAUGGAUAUACAUUUAUGUAGAACUACAUGAGGAUCACCCAUGUAGAAGGUAGCAAUA”, the “apparent Kd” value is, setting by setting: under setting [3], 25.3 nM; under setting [4], 42.3 nM.
For “CCUCAGUCAGGAUAUAUCGCACCCAUGAAGUACAUAGGUUCAUAGAAGGGACAUGAGGAUCACCCAUGUCUAGA”, in that order: 22 nM and 57 nM.
As to “GCGGCUAGUGCAGGAUAUCGGCGCGUGUAGCGCCGAGAAGGGCACAUGAGGAUCACCCAUGUGAUCAAUCAAUGCUAAUGCCGC”, the “apparent Kd” value amounted to 7.38 nM under setting [3] and 25.4 nM under setting [4].
In the case of “UUUAGUUCAGGAUAUGUAGAUUUUAACAUGAGGAUCACCCAUGUAGAUCCUGAAUUAACUACAGAAGGGAACAUUA”, the “apparent Kd” value under setting [3] came out at 21.3 nM and the “apparent Kd” value under setting [4] is 75.4 nM.
On to “AGUAAGAUGCAGAAGGUGUCAGCGAGAGCUGUACAUGAGGAUCACCCAUGUUGUCGGUGACGACACAAGGAUAUGCAUCUUACA”, for which the “apparent Kd” value was 24.7 nM under setting [1] and 6.28 nM under setting [2].
Consider “GGAUAGUGUCGUUAUCCGUAGCGAACAUGAGGAUCACCCAUGUAGGAUAUGUUAUUAAACUAAUAACAGAAGGACGUUGGUCUC”, for which the “apparent Kd” value by setting is: under setting [3], 66.2 nM; under setting [4], 434 nM.
As to “UCGACCAGCGCCAGCCGAACAUGAGGAUCACCCAUGUACUCCAGAAGGCCGCCCAAGAACGGAGUGGAGGAUAUGGAGGUUCUC”, the “apparent Kd” value is, setting by setting: under setting [1], 38 nM; under setting [2], 35.5 nM.
With “ACCAAGCUAGGAUAUGCUUGGGCUCAAAUAAAUAAACACAAACAUGAGGAUCACCCAUGUAGAAGGAGCUUGCU”, the “apparent Kd” value was determined as 12.4 nM under setting [3] and 15.5 nM under setting [4].
“CGGGCGGGAGGAUAUGCGUGGUUUGUUCUCGUUUGGUGUCUACAUGAGGAUCACCCAUGUAGAAGGCUUGUUUG”: the “apparent Kd” value was found to be 13.6 nM under setting [3] and 15.8 nM under setting [4].
As for “AAAUAAACUACCAAAAUAUCCUCACAUGAGGAUCACCCAUGUCAGGAUAUUUGUCCUAAAAGGACAGAGAAGGGACGUGGUAGA”, the “apparent Kd” value is 5.63 nM under setting [3] and 10.7 nM under setting [4].
As for “CUGUACAUAGGAUAUAGUUGCUUUUACAUGAGGAUCACCCAUGUCACUCCUCUCUCUCUUCUAGAAGGAUGUUUCU”, the “apparent Kd” value runs as follows: under setting [3], 72.4 nM; under setting [4], 53.8 nM.
For “GGUAAACAUGAGGAUCACCCAUGUAAUAAUAUGGGAGGAUAUGGGAAUUAAUUAAUUAAACCAGAAGGCCUAAUUG”, the “apparent Kd” value is, setting by setting: under setting [1], 216 nM; under setting [2], 25.6 nM.
As for “UACUUGUCAGGAUAUCUUACAUUAACAUCGUAGUUACCGUUGGAGAAGGGACAUGAGGAUCACCCAUGUUUGGC”, the “apparent Kd” value is 32 nM under setting [3] and 54.9 nM under setting [4].
Turning to “UGCGAACAGGCUAACAUGAGGAUCACCCAUGUGGACUCAUGGUAGGAUAUCGGGAAGGAGGAAACCGAGAAGGGCCGGUGAGCU”, the “apparent Kd” value came out at 217 nM under setting [1] and 150 nM under setting [2].
As for “UUAAUGUGAGGAUAUCAGGUGUGCUAGAGAACUGGUACAUCUGAGAAGGCACAUGAGGAUCACCCAUGUUCUUC”, the “apparent Kd” value runs as follows: under setting [3], 42.8 nM; under setting [4], 197 nM.
As to “UAUGUCUUUGUGAGGAUAUACUUUGUUUGGUCGUAGUAGAAGGCACAUGAGGAUCACCCAUGUAGAUUUUUGGU”, the “apparent Kd” value is, setting by setting: under setting [3], 23.1 nM; under setting [4], 36.1 nM.
For “AAAAAGCGAGGAUAUACAUGAGGAUCACCCAUGUCAAAAGAAUAUAAAGAAAUAGGAAGUAGAAGGCGCAAAAA”, in that order: 55.9 nM and 56 nM.
